Reference: publication PMC10906133 (Journal of Enzyme Inhibition and Medicinal Chemistry, 2024)

Key:
[1] = tested on: iNOS, COX2, IL-6 and TNF-α protein expression; assay: Western blot of inflammatory protein expression in LPS-treated RAW264.7 cells; type: cell-based; conditions: RAW264.7, 2, 1, 0.5 µM 1 h, then LPS 500 ng/mL 24 h
Procedure, shortened: (§1)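 RAW264.7 cells (2 × 10^6/well) were cultured overnight, pretreated 1 h with test compound at 2, 1 or 0.5 µM, then stimulated with LPS 0.5 µg/mL. Lysis was in RIPA, followed by SDS-PAGE and PVDF transfer. Primary antibodies (1:1000) were applied overnight at 4 °C, then HRP secondary for 1 h, with ECL detection and β-actin reference. Three repeats; densitometry given as mean ± SD.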

[2] = tested on: phosphorylation of IκB and p65 (NF-κB signalling pathway); assay: Western blot of NF-κB signalling pathway in LPS-treated RAW264.7 cells; type: cell-based; conditions: RAW264.7, 2, 1, 0.5 µM 1 h, then LPS 500 ng/mL 30 min
Procedure, shortened: as §1

[3] = tested on: p-p38, p-ERK and p-JNK (MAPK signalling pathway); assay: Western blot of MAPKs signalling pathway in LPS-treated RAW264.7 cells; type: cell-based; conditions: RAW264.7, 2, 1, 0.5 µM 1 h, then LPS 500 ng/mL 30 min
[4] = tested on: DSS-induced acute colitis in mice; assay: DSS-induced acute colitis model in mice; type: in vivo, C57BL/6 mice; conditions: for MPO in colon tissue: day 7, E2 20 mg/kg, sulfasalazine 200 mg/kg, oral
Procedure, shortened: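 Male C57BL/6 mice (16–18 g; n=10 per group) received 5% (wt/vol) DSS in drinking water on days 1–7. Test compound (10 or 20 mg/kg) or sulfasalazine 200 mg/kg was given by gavage in 0.5% CMC-Na on days 1–7; control groups received vehicle. Weight, stool and DAI were scored daily. On day 8: serum ELISA (TNF-α, IL-1β, IL-6), colon length, histology, and colon MPO. Values are mean ± SEM.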

| SMILES | Expression of iNOS, COX2, IL-6 and TNF-α protein [1] | Phosphorylation of IκB and p65 proteins [2] | Expression of p-p38, p-ERK and p-JNK [3] | DSS treatment-induced shortening of colon length ([4]; 5% DSS days 1-7, oral E2 10 and 20 mg/kg) | Histopathological symptoms of colon ([4]; 5% DSS days 1-7, oral E2, vs model group) | Levels of COX-2, p-NF-κB and p-Stat3 expression in colon (Western blot) ([4]; DSS-treated mice, oral E2) | Levels of TNF-α, IL-1β and IL-6 in serum (ELISA) ([4]; DSS-treated mice, oral E2) | mRNA expression levels of TNF-α, IL-1β, IL-6, iNOS, COX-2 and TLR4 in colon tissue ([4]; DSS-treated mice, oral E2, RT-qPCR) | MPO in colon tissue [4] |
| --- | --- | --- | --- | --- | --- | --- | --- | --- | --- |
| C#CCOc1ccc(/C=C/c2cc(OC)cc(OC)c2-c2cnnn2C(=O)NCCC)cc1 [E2] | significantly inhibited | inhibited | inhibits the expression of p-p38, p-ERK, and p-JNK in a dose-dependent manner | significantly attenuated | significantly improved these symptoms | decreased | significantly decreased | alleviated | significantly reduced |
| O=C(O)c1cc(/N=N/c2ccc(S(=O)(=O)Nc3ccccn3)cc2)ccc1O [sulfasalazine, Sulfasalazine, reference compound] | – | – | – | – | – | – | – | – | significantly reduced |
